What was measured:
[1] = target: Integrin alpha-4/beta-1 (Homo sapiens, UniProt P05556+P13612); test: Inhibition of integrin alpha4beta1 receptor-mediated human Molt-4 cell adhesion to CS1 peptide; format: cell-based
[2] = Partition coefficient, log P of the compound; format: physicochemical; conditions: octanol/water
Outline: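 logP extrapolated from reverse-phase HPLC retention time converted to capacity factor k, against a standard calibration curve built from compounds of known logP.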

Sequence of Integrin alpha-4/beta-1 (P05556 whole entry): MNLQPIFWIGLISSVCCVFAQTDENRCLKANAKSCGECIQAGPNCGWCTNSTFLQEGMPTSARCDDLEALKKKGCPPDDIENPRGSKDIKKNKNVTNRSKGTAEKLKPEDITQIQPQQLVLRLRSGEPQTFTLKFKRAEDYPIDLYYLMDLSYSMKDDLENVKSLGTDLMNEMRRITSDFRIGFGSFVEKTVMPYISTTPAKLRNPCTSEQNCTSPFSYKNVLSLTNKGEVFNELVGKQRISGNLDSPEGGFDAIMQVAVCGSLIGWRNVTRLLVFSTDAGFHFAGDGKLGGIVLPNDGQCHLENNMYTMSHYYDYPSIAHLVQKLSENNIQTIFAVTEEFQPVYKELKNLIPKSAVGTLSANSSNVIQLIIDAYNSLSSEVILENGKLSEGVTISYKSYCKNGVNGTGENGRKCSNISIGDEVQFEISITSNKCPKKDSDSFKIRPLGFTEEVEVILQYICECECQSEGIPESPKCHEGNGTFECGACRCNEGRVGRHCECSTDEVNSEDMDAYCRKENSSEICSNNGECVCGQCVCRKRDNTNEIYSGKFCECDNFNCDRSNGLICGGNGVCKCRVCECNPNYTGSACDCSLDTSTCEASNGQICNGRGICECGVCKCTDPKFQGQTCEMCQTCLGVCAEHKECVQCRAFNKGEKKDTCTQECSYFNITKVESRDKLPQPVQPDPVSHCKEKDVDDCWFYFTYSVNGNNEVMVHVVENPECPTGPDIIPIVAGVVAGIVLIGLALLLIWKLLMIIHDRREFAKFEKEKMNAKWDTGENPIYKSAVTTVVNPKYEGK
Sequence of Integrin alpha-4/beta-1 (P13612 whole entry): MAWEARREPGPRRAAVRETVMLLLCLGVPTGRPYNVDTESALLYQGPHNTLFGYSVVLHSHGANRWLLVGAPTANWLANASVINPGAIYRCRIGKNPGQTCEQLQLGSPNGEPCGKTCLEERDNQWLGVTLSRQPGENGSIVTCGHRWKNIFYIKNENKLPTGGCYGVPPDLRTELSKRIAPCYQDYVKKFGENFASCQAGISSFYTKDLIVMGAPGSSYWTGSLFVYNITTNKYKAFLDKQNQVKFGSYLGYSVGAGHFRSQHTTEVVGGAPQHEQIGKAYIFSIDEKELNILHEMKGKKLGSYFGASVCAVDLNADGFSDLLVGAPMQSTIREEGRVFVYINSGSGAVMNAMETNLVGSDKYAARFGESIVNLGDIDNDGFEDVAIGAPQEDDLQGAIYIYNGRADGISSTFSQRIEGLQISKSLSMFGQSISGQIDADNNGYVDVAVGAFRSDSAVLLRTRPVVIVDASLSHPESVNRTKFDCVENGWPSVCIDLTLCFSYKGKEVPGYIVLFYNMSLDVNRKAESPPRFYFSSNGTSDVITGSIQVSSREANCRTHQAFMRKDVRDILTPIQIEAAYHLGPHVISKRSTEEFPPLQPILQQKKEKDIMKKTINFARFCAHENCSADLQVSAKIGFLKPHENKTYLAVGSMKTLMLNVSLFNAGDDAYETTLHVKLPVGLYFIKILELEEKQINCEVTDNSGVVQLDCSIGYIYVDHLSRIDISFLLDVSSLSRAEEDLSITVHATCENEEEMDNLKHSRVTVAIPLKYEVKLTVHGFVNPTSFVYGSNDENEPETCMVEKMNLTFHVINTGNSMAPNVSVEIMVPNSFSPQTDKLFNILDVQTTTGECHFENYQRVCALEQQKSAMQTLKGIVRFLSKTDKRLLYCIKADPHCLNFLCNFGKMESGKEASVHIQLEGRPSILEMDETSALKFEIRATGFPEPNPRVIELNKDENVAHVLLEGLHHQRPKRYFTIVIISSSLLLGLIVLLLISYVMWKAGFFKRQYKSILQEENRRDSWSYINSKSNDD

| IC50 [1] | logP [2] | Compound |
| --- | --- | --- |
| 420 nM | 1.83 | NC(=O)C1(NC(=O)[C@@H](CCCC(=O)O)NC(=O)[C@@H](CCCCNC(=O)/C=C/c2cccnc2)NC(=O)c2ccc(Nc3nc4ccccc4[nH]3)cc2)CCCCC1 |
| 186 nM | 2.12 | NC(=O)C1(NC(=O)[C@@H](CCCC(=O)O)NC(=O)[C@@H](CCCCNC(=O)/C=C/c2cccnc2)NC(=O)c2cccc(Nc3nc4ccccc4[nH]3)c2)CCCCC1 |
| 0.305 nM | 2.23 | NC(=O)C1(NC(=O)[C@@H](CCCC(=O)O)NC(=O)[C@@H](CCCCNC(=O)/C=C/c2cccnc2)NC(=O)Cc2ccc(Nc3nc4ccccc4[nH]3)cc2)CCCCC1 |
| 344 nM | 2.8 | NC(=O)C1(NC(=O)[C@@H](CCCC(=O)O)NC(=O)[C@@H](CCCCNC(=O)/C=C/c2cccnc2)NC(=O)CCc2ccc(Nc3nc4ccccc4[nH]3)cc2)CCCCC1 |
| 655 nM | 1.86 | Cc1cccc2[nH]c(Nc3ccc(C(=O)N[C@H](CCCCNC(=O)/C=C/c4cccnc4)C(=O)N[C@H](CCCC(=O)O)C(=O)NC4(C(N)=O)CCCCC4)cc3)nc12 |
| 340 nM | 1.96 | NC(=O)C1(NC(=O)[C@@H](CCCC(=O)O)NC(=O)[C@@H](CCCCNC(=O)/C=C/c2cccnc2)NC(=O)Cc2ccc(Nc3nc4cc(Br)ccc4[nH]3)cc2)CCCCC1 |
| 444 nM | 2.63 | CC(C(=O)N[C@H](CCCCNC(=O)/C=C/c1cccnc1)C(=O)N[C@H](CCCC(=O)O)C(=O)NC1(C(N)=O)CCCCC1)c1ccc(Nc2nc3ccccc3[nH]2)cc1 (stereo partly specified) |
| 27.5 nM | 2.58 | Cc1cccc2[nH]c(Nc3ccc(CC(=O)N[C@H](CCCCNC(=O)/C=C/c4cccnc4)C(=O)N[C@H](CCCC(=O)O)C(=O)NC4(C(N)=O)CCCCC4)cc3)nc12 |

Source: ChEMBL document CHEMBL1138247 (J Med Chem, 2007)
